Several values for one entry are separate records, joined by “and”; a condition that tells them apart may be missing. Identical values can stand only once.
Key:
Rattus norvegicus [1] = assay: (§1) Biodistribution in Rat liver after 30 minutes of iv administration; per g of tissue; type: ADME, organism-based; conditions: in vivo, 0.5 h
Summary of the method: (§2)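 125I-labeled compound solubilized in normal saline with Tween-20 and given iv to rats, about 5-30 μCi (9-83 μg) per animal. Three to five rats per time point. Rats killed by exsanguination under ether anesthesia at 5 min, 30 min or 24 h. Organs minced, blotted free of blood and counted for radioiodine. Lines with "per g" are % administered dose per gram ± SEM.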

Rattus norvegicus [2] = assay: Biodistribution in Rat lung after 24 hours of iv administration; per g of tissue; type: ADME, organism-based; conditions: in vivo; summary of the method: as §2
Rattus norvegicus [3] = assay: Biodistribution in Rat lung after 30 minutes of iv administration; per g of tissue; type: ADME, organism-based; conditions: in vivo, 0.5 h; summary of the method: as §2
Rattus norvegicus [4] = assay: Biodistribution in Rat lung after 5 minutes of iv administration; per g of tissue; type: ADME, organism-based; conditions: in vivo; summary of the method: as §2
Rattus norvegicus [5] = assay: Biodistribution in Rat blood after 24 hours of iv administration; per g of tissue; type: ADME, organism-based; conditions: in vivo; summary of the method: as §2
Rattus norvegicus [6] = assay: Biodistribution in Rat blood after 5 minutes of iv administration; per g of tissue; type: ADME, organism-based; conditions: in vivo; summary of the method: as §2
Rattus norvegicus [7] = assay: Biodistribution in Rat heart after 24 hours of iv administration; per g of tissue; type: ADME, organism-based; conditions: in vivo; summary of the method: as §2
Rattus norvegicus [8] = assay: Biodistribution in Rat heart after 30 minutes of iv administration; per g of tissue; type: ADME, organism-based; conditions: in vivo, 0.5 h; summary of the method: as §2
Rattus norvegicus [9] = assay: Biodistribution in Rat heart after 5 minutes of iv administration; per g of tissue; type: ADME, organism-based; conditions: in vivo; summary of the method: as §2
Rattus norvegicus [10] = assay: Biodistribution in Rat liver after 24 hours of iv administration; per g of tissue; type: ADME, organism-based; conditions: in vivo; summary of the method: as §2
Rattus norvegicus [11] = assay: as §1; type: ADME, organism-based; conditions: in vivo, 0.5 h; summary of the method: as §2; remark: listed apart in the source
Rattus norvegicus [12] = assay: Compound was evaluated for the lipid soluble radioactivity extracted from rat plasma at 24 hr after intravenous administration.; type: functional
Summary of the method: (§3)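 Liver and plasma taken 0.5 or 24 h after iv dosing of 125I-labeled compound in rats (n = 3-5). Extracted by a modified Folch procedure; value is % lipid (CHCl3/MeOH)-extractable radioactivity ± SEM. Extracts run on TLC in hexane/ethyl acetate 5:2 against unlabeled standard, then 1-cm strips counted to give % parent compound.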

Rattus norvegicus [13] = assay: Compound was evaluated for the lipid soluble radioactivity extracted from rat liver at 0.5 hr after intravenous administration.; type: functional; summary of the method: as §3
Rattus norvegicus [14] = assay: Compound was evaluated for the lipid soluble radioactivity extracted from rat liver at 24 hr after intravenous administration.; type: functional; summary of the method: as §3
Rattus norvegicus [15] = assay: Compound was evaluated for the lipid soluble radioactivity extracted from rat plasma at 0.5 hr after intravenous administration.; type: functional; summary of the method: as §3
Rattus norvegicus [16] = assay: Liver radioactivity after iv administration of compound (24 h) in rats; type: functional, organism-based
Summary of the method: (§4)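 Rats (3-5 per time point) dosed iv with about 5-30 μCi (9-83 μg) of 125I-labeled compound in saline containing Tween-20. Killed by exsanguination under ether at 5 min, 30 min or 24 h. Liver removed, minced, blotted and counted. Values are % administered dose per organ, based on each animal's actual liver weight, ± SEM.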

Rattus norvegicus [17] = assay: Liver radioactivity after iv administration of compound (30 min) in rats; type: functional, organism-based; summary of the method: as §4
Rattus norvegicus [18] = assay: Liver radioactivity after iv administration of compound (5 min) in rats; type: functional, organism-based; summary of the method: as §4
Rattus norvegicus [19] = assay: Compound (125I labeled) was evaluated for the total radioactivity in albumin 5 min after intravenous administration.; type: functional; set-up: concentration or dose not given beside the values
Summary of the method: (§5)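 Rat plasma taken 5 or 30 min after iv dosing of 125I-labeled compound (saline/Tween-20) and run on polyacrylamide gel electrophoresis. Gels sectioned and each section gamma-counted. Radioactivity in each band (stacking gel, lipoproteins, albumin, below-albumin) is given as % of total radioactivity applied to the gel.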

Rattus norvegicus [20] = assay: Evaluated for the total radioactivity in below albumin at 30 min after intravenous administration.; type: functional; summary of the method: as §5
Rattus norvegicus [21] = assay: Compound (125I labeled) was evaluated for the total radioactivity in high-density lipoprotein 5 min after intravenous administration.; type: functional; summary of the method: as §5
Rattus norvegicus [22] = assay: Compound (125I labeled) was evaluated for the total radioactivity in high-density lipoprotein, at 30 min after intravenous administration.; type: functional; summary of the method: as §5
Rattus norvegicus [23] = assay: Compound (125I labeled) was evaluated for the total radioactivity in low-density lipoprotein, at 30 min after intravenous administration.; type: functional; summary of the method: as §5
Rattus norvegicus [24] = assay: Compound (125I labeled) was evaluated for the total radioactivity in stacking gel 5 min after intravenous administration.; type: functional; summary of the method: as §5
Rattus norvegicus [25] = assay: Compound (125I labeled) was evaluated for the total radioactivity in stacking gel at 30 min after intravenous administration.; type: functional; summary of the method: as §5
Rattus norvegicus [26] = assay: Compound (125I labeled)was evaluated for the total radioactivity in low-density lipoprotein 5 min after intravenous administration.; type: functional; summary of the method: as §5
Rattus norvegicus [27] = assay: Biodistribution in Rat liver after 5 minutes of iv administration; per g of tissue; type: ADME, organism-based; conditions: in vivo; summary of the method: as §2
Rattus norvegicus [28] = assay: Biodistribution in Rat blood after 30 minutes of iv administration; per g of tissue; type: ADME, organism-based; conditions: in vivo, 0.5 h; summary of the method: as §2
Rattus norvegicus [29] = assay: Compound (125I labeled) was evaluated for the total radioactivity in albumin at 30 min after intravenous administration.; type: functional; set-up: concentration or dose not given beside the values; summary of the method: as §5

**Q.** `CCCCCCCCCCCCCCCC(=O)OC(COC(=O)Cc1c(I)cc(I)c(N)c1I)COC(=O)Cc1c(I)cc(I)c(N)c1I` was tested. Which Biodistribution (Rattus norvegicus [1]) did it give?
**A.** 7.62%

**Q.** What about the Biodistribution (Rattus norvegicus [2]) of the same molecule?
**A.** 0.13%

**Q.** What about the Biodistribution (Rattus norvegicus [3]) of the same molecule?
**A.** 0.73%

**Q.** And the Biodistribution (Rattus norvegicus [4])?
**A.** 1.13%

**Q.** And the Biodistribution (Rattus norvegicus [5])?
**A.** 0.12%

**Q.** What about the Biodistribution (Rattus norvegicus [6]) of the same molecule?
**A.** 4.75%

**Q.** What about the Biodistribution (Rattus norvegicus [7]) of the same molecule?
**A.** 0.05%

**Q.** What about the Biodistribution (Rattus norvegicus [8]) of the same molecule?
**A.** 0.32%

**Q.** And the Biodistribution (Rattus norvegicus [9])?
**A.** 0.64%

**Q.** And the Biodistribution (Rattus norvegicus [10])?
**A.** 0.11% and 1.39%

**Q.** And the Biodistribution (Rattus norvegicus [11])?
**A.** 7.62%

**Q.** What about the Extracted (Rattus norvegicus [12]) of the same molecule?
**A.** 67%

**Q.** What about the Parent compound (Rattus norvegicus [12]) of the same molecule?
**A.** 60.8%

**Q.** What about the Extracted (Rattus norvegicus [13]) of the same molecule?
**A.** 90.5%

**Q.** And the Parent compound (Rattus norvegicus [13])?
**A.** 89.5%

**Q.** What about the Extracted (Rattus norvegicus [14]) of the same molecule?
**A.** 80.1%

**Q.** And the Parent compound (Rattus norvegicus [14])?
**A.** 68.8%

**Q.** And the Extracted (Rattus norvegicus [15])?
**A.** 82.7%

**Q.** And the Parent compound (Rattus norvegicus [15])?
**A.** 82.8%

**Q.** And the Radioactivity (Rattus norvegicus [16])?
**A.** 10.3

**Q.** What about the Radioactivity (Rattus norvegicus [17]) of the same molecule?
**A.** 57.2

**Q.** And the Radioactivity (Rattus norvegicus [18])?
**A.** 38.8

**Q.** What about the Total radioactivity (Rattus norvegicus [19]) of the same molecule?
**A.** 4.5%

**Q.** What about the Total radioactivity (Rattus norvegicus [20]) of the same molecule?
**A.** 3.2% and 2.4%

**Q.** And the Total radioactivity (Rattus norvegicus [21])?
**A.** 34.7%

**Q.** And the Total radioactivity (Rattus norvegicus [22])?
**A.** 42%

**Q.** And the Total radioactivity (Rattus norvegicus [23])?
**A.** 35.1%

**Q.** And the Total radioactivity (Rattus norvegicus [24])?
**A.** 18.7%

**Q.** What about the Total radioactivity (Rattus norvegicus [25]) of the same molecule?
**A.** 16.6%

**Q.** What about the Total radioactivity (Rattus norvegicus [26]) of the same molecule?
**A.** 39%

**Q.** And the Biodistribution (Rattus norvegicus [27])?
**A.** 0.54% and 5.53%

**Q.** And the Biodistribution (Rattus norvegicus [28])?
**A.** 2.62%

**Q.** What about the Total radioactivity (Rattus norvegicus [29]) of the same molecule?
**A.** 3.9%

Reference: ChEMBL document CHEMBL1123382, “Potential tumor- or organ-imaging agents. 27. Polyiodinated 1,3-disubstituted and 1,2,3-trisubstituted triacylglycerols” (J Med Chem, 1986)
